# Source: PubChem
# Exocytosis inh = blocks lytic granule exocytosis; TALL-104 LAMP-1 surface exposure, flow cytometry; cells stimulated with thapsigargin and PMA; inhibition, % at 10 µM; actives 0.66% (n = 360,000); AID 651702;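 active = inhibition above about 55%, limit read from the data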
# T cell modulator = T cell immune modulators affecting CD8 T cell-vesicle binding. 2C CD8+ T cell-vesicle binding, flow cytometry; stronger effect = lower value. response (vesicle binding), % at 7 µM. actives 0.068% (n = 330,000). AID 2052;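 active = response, share of CD8 T cells binding vesicles, and their 90th percentile fluorescence all below set limits, cut at about 80% in these data, passing the limit was not always enough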;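 also: values below 100% mean blocked vesicle binding to the CD8+ T cells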
#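 Assay system: 2C TCR transgenic mouse naive CD8+ T cells, MACS-purified | Read-out: CD8+ gate FL2 mean fluorescence as % of same-row positive control | Signal: High-throughput flow cytometry with anti-B7-1 and anti-CD8 staining | Timing: Binding step 1.5 h, 37 °C, antibody labelling 20 min, ice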
# V-ATPase pHluor = yeast V-ATPase proton transport regulation by pHLuorin | S. cerevisiae, pHLuorin cytosolic pH fluorescence | response, % at 10 µM | actives 0.37% (n = 350,000) | AID 504577; in the data active = response mostly above about 7.3%, no sharp cut-off; inactive = mostly below about 5.4%; also: actives read high
# rCAG RNA binder = r(CAG) repeat RNA binding | AID 651821 | inhibition, % at 3 µM | TO-PRO-1 dye displacement fluorescence | actives 1.3% (n = 370,000);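 active = inhibition above the plate cutoff, the mean of all test compounds on that plate plus 3 SD, cut at about 35% in these data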;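 also: 0% = DMSO alone and 100% = 100 µM mitoxantrone as full dye displacement; higher means more dye released from RNA so lower well fluorescence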
# B2AR ag = activates human beta-2 adrenergic receptor causing internalization; P07550; actives 0.43% (n = 340,000); response, % (test concentration not listed); Am2.2-beta2AR cells, FAP receptor internalization, flow cytometry; AID 504454;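 active = response above a set limit, near 3 SD of response in nonfluorescent compounds, cut at about 42% in these data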
# Target sequence (P07550 whole entry, looked up): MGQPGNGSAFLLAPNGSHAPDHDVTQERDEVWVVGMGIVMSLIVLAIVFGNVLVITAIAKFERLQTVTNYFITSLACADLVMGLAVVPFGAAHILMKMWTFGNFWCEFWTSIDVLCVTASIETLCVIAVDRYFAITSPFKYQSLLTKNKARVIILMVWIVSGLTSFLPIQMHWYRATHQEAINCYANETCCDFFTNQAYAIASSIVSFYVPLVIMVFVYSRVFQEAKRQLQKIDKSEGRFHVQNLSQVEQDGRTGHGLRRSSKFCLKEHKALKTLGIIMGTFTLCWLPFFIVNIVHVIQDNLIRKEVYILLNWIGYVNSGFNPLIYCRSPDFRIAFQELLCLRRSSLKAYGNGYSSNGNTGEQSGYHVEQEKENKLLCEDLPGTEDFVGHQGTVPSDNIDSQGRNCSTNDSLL
# MPTP block = blocks calcium-induced mitochondrial swelling; isolated mouse mitochondria, Ca2+ swelling absorbance, 30 min; inhibition, % at 10 µM; actives 1.4% (n = 360,000); AID 602449;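 active = inhibition of 50% or more, scaled per plate between neutral and stimulator controls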;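 also: 0% = DMSO wells given calcium and 100% = 1 mM EGTA wells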
# Starred values were filed as active, the others as inactive; i = inactive; . = not tested or not shown. Compounds with a hit are over-represented: about 3.8% of the library has one in this group of screens.
SMILES,Exocytosis inh,T cell modulator,V-ATPase pHluor,rCAG RNA binder,B2AR ag,MPTP block
NCCNc1ccc(C(=O)N2c3ccccc3Sc3ccccc32)cc1[N+](=O)[O-],66*,138,0,30,8,-4
O=C(Nc1cccc(C(F)(F)F)c1)c1cc(-c2ccco2)on1,-12,91,-3,12,13,1
c1ccc(-c2cc3c(ccc4nonc43)nn2)cc1,-2,559,0,-1,-17,-2
COc1ccc(-c2cc(C(=O)NN=Cc3ccc(C)s3)[nH]n2)cc1,.,.,.,7,.,.
CCOCCCNC(=O)C1CCN(S(=O)(=O)c2cc3c(cc2Br)CCN3C(=O)CC)CC1,.,.,.,4,.,.
COc1cc(/C=C2\COC/C(=C\c3ccc(O)c(OC)c3)C2=O)ccc1O,64*,312,-2,11,28,5
COc1ccc([N+](=O)[O-])cc1NC(=O)C(C)Sc1nc(-c2ccccc2)cs1 (stereo not drawn),1,0.0*,0,4,-2,-3
COc1ccc(-c2nc(-c3ccc(NC(=O)c4ccncc4)cc3)no2)cc1OC,-3,478,4,.,26,19
COc1cc2c(cc1NC(=O)CSc1nnc(-c3ccccc3C)n1Cc1ccco1)oc1ccccc12,.,.,.,12,.,.
NN(Cc1ccccc1)C(=S)Nc1ccc(Cl)c(Cl)c1,61*,471,-2,3,15,3
O=[N+]([O-])c1ccc(S(=O)(=O)CC(CN2CCCCC2)N2CCCCC2)cc1 (stereo not drawn),64*,805,-1,4,13,0
Cc1ccc(S(=O)(=O)N[C@@H](Cc2ccccc2)C(=O)CCl)cc1,4,454,-4,0,53*,1
Cc1ccc(Cl)cc1NC(=O)CSc1sc2c(O)cc(=O)[nH]c2c1C#N,1,351,-4,35*,-3,-1
CN(c1ccccc1)S(=O)(=O)c1ccc(C(=O)NNC(=O)c2ccccc2)cc1,-3,388,0,3,1,-2
CCC(C)[C@H]1CNC(=S)N1CCc1cccc2ccccc12 (stereo partly drawn),-6,669,2,-2,6,1
O=C(CSc1nnc(-c2c[nH]c3ccccc23)o1)N(Cc1ccccc1)c1ccc(F)cc1,78*,337,-75,.,3,20
CCOc1cccc(C=NNC(=O)C(=O)Nc2cccc(C(F)(F)F)c2)c1O,.,.,.,8,.,.
COc1ccc(OC)c2c1C(=O)C(Cl)=C(Cl)C2=O,93*,255,5,1,97*,5
COC(=O)[C@]12C[C@H](CC(=O)NCc3cccs3)C(=O)N(Cc3ccc(Cl)cc3Cl)C1=C[C@H](C(C)C)O[C@@H]2C1CC1,.,.,.,4,.,.
CC(=O)c1ccc(N2CCN(C(=O)c3ccc4c(=O)[nH]c5c(C(=O)NC6CCCC6)sc(=S)n5c4c3)CC2)cc1,.,.,.,28,.,.
Cc1ccc(-c2cc(C(=O)NN=Cc3sccc3C)[nH]n2)cc1C,.,.,.,13,.,.
COc1ccc(/C=N\NC(=O)Cc2cccs2)c(OC)c1OC,.,.,.,0,.,.
O=C(Nc1ccccc1)c1ccc2nc(-c3ccco3)c(-c3ccco3)nc2c1,1,345,-3,74*,6,2
CCCC(=O)Nc1ccc(Cl)c(NC(=O)c2cccnc2)c1,0,0.0*,5,-1,20,0
Oc1c(Br)cc(Br)cc1C=Nc1cccc2ncccc12,67*,434,-11,0,19,26
SMILES,Exocytosis inh,T cell modulator,V-ATPase pHluor,rCAG RNA binder,B2AR ag,MPTP block
Cc1nn(C)c(C(=O)Sc2cccc(Cl)c2)c1[N+](=O)[O-],64*,464,-2,-3,10,2
C#CCOCCOCCOCCNc1nc(N2CCN(C(=O)CCCCCCCCCCNC(=O)[C@H](CCCCN)n3cc(C[C@@H](C)CC)nn3)CC2)nc(N2CCN(C(=O)CCCCCCCCCCNC(=O)[C@H](CCCCN)n3cc(C[C@@H](C)CC)nn3)CC2)n1,-12,476,8,.,42*,-3
CCOC(=O)c1c2c3c(c(Cl)ccc3[nH]c1=O)C(=O)c1ccccc1-2,92*,.,6,15,-94,0
CCOC(=O)c1sc2nc(C)nc(SC(C)C(=O)NC3CC3)c2c1C (stereo not drawn),8,360,3,1,6,0
Cc1ccc(S(=O)(=O)N2CCCC2C(=O)N2CCc3ccccc3C2)cc1 (stereo not drawn),.,.,.,4,.,.
C[C@@H]1COC(=O)[C@H](Cc2ccc(F)cc2)CC/C=C\C[C@@H](CC(=O)NCCO)C(=O)N1,5,60*,1,-5,-3,1
COc1ccc(/C=C2\SC(=S)N(CCC(=O)N3CCCCC3)C2=O)cc1,4,282,1,6,4,2
CCOC(=O)NC[C@@]1(C(=O)OC)CC(=O)N(C)[C@@H]1c1ccccc1,.,.,.,-2,.,.
CCC[C@H](/C=C/C(=O)OC(C)(C)C)Sc1ccc(N)cc1,.,.,.,1,.,.
c1ccc(-c2c[nH]c3cccc(-c4cc5ccccc5o4)c23)cc1,.,.,.,9,.,.
CCN(CC)c1ccc2c(Cl)cc(=O)oc2c1,.,52*,.,-1,.,.
CCCSc1cc(NCCOC(=O)CCC)c([N+](=O)[O-])c2nonc12,24,90,-1,3,1,1
CN(C)CCCNc1cc(C(C)(C)C)nc2c(-c3ccc(Cl)cc3)cnn12,65*,346,0,1,18,-7
COc1ccc(C(=O)CSc2nnc(-c3n[nH]c4c3CCC4)n2N)cc1OC,.,.,.,2,.,.
Cc1cccc(NC(=O)[C@H]2CC(=O)O[C@@H]2c2ccccc2)c1C,.,.,.,0,.,.
Cc1ccc(S(=O)(=O)NN2C(=O)/C(=C/c3cccc(F)c3)SC2=S)cc1,-2,314,0,75*,4,3
COc1ccc(OC(=O)N2C/C(=C/c3ccccc3)C(=O)/C(=C\c3ccccc3)C2)cc1,62*,.,4,7,24,-1
O=[N+]([O-])c1ccc2c(c1)N([O-])C1(CCCCC1)[N+]2=O,.,.,2,35*,5,.
C=C(C)C#CCNCc1ccccc1,.,.,.,1,.,.
Cc1ccccc1OCC(=O)Nc1sc2c(c1C#N)CC(C)(C)NC2(C)C,59*,245,-1,-3,-14,0
O=C(/C=C(\Nc1cc(Cl)c(F)c(Cl)c1)c1ccccc1)c1ccccc1,.,.,.,1,.,.
O=C1C=C(NCc2ccccc2)c2ccccc2C1=O,82*,.,-1,4,3,1
